From the EternaBench riboswitch data

System: MS2 coat protein
Experiment: apparent Kd, MS2 coat protein; higher = weaker binding; RNA-MaP array; FMN 200 µM where present
In short: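 Designs on Illumina sequencing-chip clusters, transcribed by stalled E. coli RNA polymerase, were exposed to SNAP-549-labelled MS2 coat protein in doubling steps from 0.7 or 1.5 nM up to 3 µM, without and then with constant ligand. The buffer held 100 mM Tris-HCl pH 7.5, 80 mM KCl, 4 mM MgCl2, BSA, DTT, yeast tRNA and Tween-20. Apparent Kd values are medians of filtered per-cluster binding-curve fits to green signal normalised to red-channel RNA signal and control-cluster median Fmax.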

[1] = designed as: OFF switch for flavin mononucleotide, no ligand
[2] = ligand present: flavin mononucleotide, designed as: OFF switch for flavin mononucleotide
[3] = designed as: ON switch for flavin mononucleotide, no ligand
[4] = ligand present: flavin mononucleotide, designed as: ON switch for flavin mononucleotide

Sequence | apparent Kd [1] [nM] | apparent Kd [2] [nM] | apparent Kd [3] [nM] | apparent Kd [4] [nM]
CUAAGUGCCGGAGGAUAUACAUGAGGAUCACCCAUGUCAGUCUGUUUACAUGUAGAAGGCCGGCGAACAAAGAACUUGCCACGA | 43.8 | 242 |  | 
CUAAUGUAGACAGGAUAUCCUGGACAUGAGGAUCACCCAUGUGCAUAAAAUGGAGAAGGGUCACGGAGGCCCUGUGGGCAGGGU |  |  | 46.3 | 9.9
CUAAUUAGUCAGAAGGUGCUGCCGGAAUCAUAGCAAGGAUAUGACAUGAGGAUCACCCAUGUACAGAUCCUACAUAAAAUCAGG | 5.73 | 8.98 |  | 
CUACUUAGCCAGAAGGCAAGAGGUACAUGAGGAUCACCCAUGUAGUGAUUGAGGAUAUGGCAAGGUUCUAUGGUGCGUCUAGCC |  |  | 7.53 | 5.12
CUAUAUAAUACCUCAUGUACAUGAGGAUCACCCAUGUUAACAAAGGAUAUAUUUAUAUUAAUAAAGUAGAAGGUUGUACUAUUU | 19.5 | 17.1 |  | 
CUAUCGUUGCAGAAGGUUAAAUAAUUUCUCAUCUUGUUUACAUGAGGAUCACCCAUGUAUUUGUUGAAGGAUAUGCAAGUGUUG | 12.5 | 11 |  | 
CUAUGAGCGAUAGGAUAUACUGAGAUUGAGUGGGUAGAAGGAUCGAUAGUGUAGAAGACAUGAGGAUCACCCAUGUUAUGGGUU |  |  | 726 | 501
CUAUGCCGAACAGGAUAUUCGAUCAAAAGGAUAGAAGAAGGGUUACAUGAGGAUCACCCAUGUAUGCACAUGAGGAUCCCUUAA | 255 | 296 |  | 
CUAUGCGGAAUAGGAUAUUCGUUCAUGAGGAUAGAAGAAGGGUUACAUGAGGAUCACCCAUGUAUGCACAUGAGGAUCCCUUAG | 252 | 228 |  | 
CUAUUACGAGGAUAUCGUCAGAGUCACAUGAGGAUCACCCAUGUAUCCCACGGACCGGAAUGAGAAGGCGUUCAUG | 288 | 769 |  | 
CUAUUUAAGCAGAAGGCGUGGGAAAGAUUUACACGAGGAUAUGCGAUAACGGCGUAUGACAUGAGGAUCACCCAUGUACGUGCG |  |  | 7.22 | 4.47
CUCAAACAUGAGGAUCACCCAUGUCAGGAUAUGAUACUAUGUACUUCGGUACAUAGUAUCAGAAGGGAUAUGAA | 87.6 | 111 |  | 
CUCAUGUCAGGAUAUCAGUAGUAAAAAAAUAAAAUUACUACUGAGAAGGGACAUGAGGAUCACCCAUGUCCGGG | 20.4 | 18.4 |  | 
CUCGGCGCACAGAAGGAUCGGUACAUGAGGAUCACCCAUGUAAGCAAAGAUAGGAUAUGUGGAGCUUACAGGGAAAUUGAACAA |  |  | 74.6 | 10.8
CUCGUGUAAGGAUAUACGAGUCACGGAAAUAAACCGUGAAGGUAGAAGGUACAUGAGGAUCACCCAUGUAAAAC | 40 | 347 |  | 
CUCGUUAUGUUAGGAUAUGAUGCAUCCCGAUAAUCAGAAGGAACAUGAGGAUCACCCAUGUGACAUUUGGUGAAUACAAGCCAG | 6.79 | 7.96 |  | 
CUCUAUCAUGUAGGAUAUGCGUGUCGAAGCUAUGCAGAAGGACAUGAGGAUCACCCAUGUCUUUCUGUCUGCGGACGGACAGGG | 14.9 | 18.2 |  | 
CUCUUCUCUGAGGAUAUUUUAUGUGUGGACGUGAAAGAAGGCAGUACAUGAGGAUCACCCAUGUGUCCCUCUGU | 126 | 216 |  | 
CUCUUGGCAGGAUAUGCUUUUUUAGACAUGAGGAUCACCCAUGUGAUGAAUAUUGGGUUCGCAGAAGGGCCUGAAU | 54.1 | 48.3 |  | 
CUCUUGUGAGGAUAUCAGUAGUAAAAAAAUAAAAUUACUACUGAGAAGGCACAUGAGGAUCACCCAUGUCUUUC | 211 | 158 |  | 
CUGACGCAAGCAGGAUAUCUACUGGCGAUGGUACAUGAGGAUCACCCAUGUAGAGAAGGGCUAAGUGGAAGGAUAAAAUAAAAG | 110 | 120 |  | 
CUGACGGCAGGAUAUACAUGAGGAUCACCCAUGUAAAUUUUUCGUUUACCUUGACCGUGUAGAAGGGCCCAACC | 14.8 | 14.7 |  | 
CUGAGCUGAGGAUAUACAUGAGGAUCACCCAUGUGAAGUAGCUUGCGUACAGGCAGAUGUAGAAGGCAGUUCGG | 39.1 | 179 |  | 
CUGGAAUACAGACAUGAGGAUCACCCAUGUUUAAGGGAGGCACAGGAUAUGUCGACGCACCAUAGACAGAAGGGUGACUUGCUU |  |  | 47.8 | 20.3
CUGGCCCAGCCCGCCUAGUUCGGGAGAAGGAGGAGACAUGAGGAUCACCCAUGUGGCCUUAUCUCCUAGGAUAUCCCGGCGGGU | 5.32 | 17.9 |  | 
CUGGGCGGAGGAUAUACAGGUUGGGCAUAAGUUCGGCUGGGACAUGAGGAUCACCCAUGUAGAAGGUUGUUUAG | 25.3 | 23.1 |  | 
CUGUCGAUAUCAGGAUAUCGAUUAACUACAUGAGGAUCACCCAUGUUGACAUGGAAUAUAACUUGCGAGAAGGGAUAACGAUAG |  |  | 23.4 | 13.8
